Read-outs that look alike come from different tables or passages of the source.
What was measured:
[1] = format: in vivo, human; details: for clearance: CL; for half-life: t½
Procedure, shortened: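 Open-label, randomized 2-period, 2-sequence crossover in 12 healthy volunteers, fasted ≥10 h. Single 100 mg oral tablet with water to 240 mL, or 50 mg IV (1 mg/mL over 1.25 h). Plasma sampled 0–96 h and assayed by HPLC-MS/MS (LLOQ 3 ng/mL). Noncompartmental analysis used: CL/F = dose/AUC0‐∞. Log dose-normalized AUCs fitted by linear mixed-effect model; ratios exponentiated with 90% CI.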

[2] = once daily (QD), patients with advanced myeloid malignancies; cited from earlier work
[3] = cited from earlier work
[4] = tested on: cytochrome P450 (CYP) 3A4/5; details: preclinical studies; cited from earlier work
[5] = Hepatic extraction estimate, well-stirred model; set-up: species or system human; details: hepatic blood flow of 87 L/h
[6] = Safety and tolerability evaluation in the absolute bioavailability study; format: in vivo, human
Procedure, shortened: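 Healthy subjects in a randomized crossover each received a single 100 mg oral tablet and a single 50 mg IV infusion over 1.25 h, fasted. Recorded as AEs: adverse drug reactions, illnesses with onset during study, exacerbation of previous illness, clinically significant physical-examination changes and abnormal objective test findings. Vital signs, ECG and laboratory parameters were monitored.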

[7] = weakly basic drug; cited from earlier work
human blood = details: parenteral formulation, in vitro; cited from earlier work
[8] = cited from earlier work; remark: listed apart in the source
[9] = single 100‐mg dose; cited from earlier work
[10] = in vitro data and data from the ADME study; cited from earlier work
[11] = cited from earlier work; remark: listed apart in the source
Human mass balance = format: in vivo; details: urine, po, 100 mg
[12] = parenteral formulation, rabbit; cited from earlier work
[13] = 100 mg oral tablet, single dose, fasted
[14] = human, plasma, iv, 50 mg, arithmetic mean ± SD, 50 mg IV, single dose, fasted
[15] = human, plasma, iv, 50 mg, geometric mean (geometric CV, %), 50 mg IV, single dose, fasted
[16] = human, plasma, po, 100 mg, arithmetic mean ± SD, 100 mg oral tablet, single dose, fasted

In the case of CN1CC[C@@H](NC(=O)Nc2ccc(C#N)cc2)C[C@@H]1c1nc2ccccc2[nH]1 [Glasdegib], the “AUC0‐last(dn), dose normalized geometric mean from the statistical model” value ([1]; 50 mg IV) is reported as 96.98 ng·h/mL/mg, the “AUC0‐∞(dn), dose normalized geometric mean from the statistical model” value ([1]; 50 mg IV) is reported as 98.90 ng·h/mL/mg and the “Intersubject variability in CL, %CV of the geometric mean” value ([1]; 50 mg IV) is reported as 38%. The “t½, arithmetic mean ± SD” value ([1]; 50 mg IV, single dose, fasted) was 13.78 ± 2.97 h, the “AUC0‐last(dn), dose normalized geometric mean from the statistical model” value ([1]; 100 mg oral tablet) was 74.88 ng·h/mL/mg and the “AUC0‐∞(dn), dose normalized geometric mean from the statistical model” value ([1]; 100 mg oral tablet) was 76.28 ng·h/mL/mg. For the same compound, the “Intersubject variability in CL/F, %CV of the geometric mean” value ([1]; 100 mg oral tablet) was 38%, the “CL/F, arithmetic mean ± SD” value [1, 13] was 13.87 ± 4.51 L/h and the “CL/F, geometric mean (geometric CV, %)” value [1, 13] was 13.10 (38) L/h. The “t½, arithmetic mean ± SD” value [1, 13] was 14.26 ± 2.45 h, the “CL/F, arithmetic mean ± SD” value ([1]; 100 mg oral tablet, single dose, fasted, listed as glasdegib) was 13.87 L/h and the Tmax ([1]; human, plasma, iv, 50 mg) was 1.27 h. For the same compound, the AUC ([1]; human, plasma, iv, 50 mg, AUC0‐last, arithmetic mean ± SD, 50 mg IV, single dose, fasted) was 5120 ± 2160 ng·h/mL, the AUC ([1]; human, plasma, iv, 50 mg, AUC0‐last, geometric mean (geometric CV, %), 50 mg IV, single dose, fasted) was 4780 ng·h/mL and the AUC ([1]; human, plasma, iv, 50 mg, AUC0‐∞, arithmetic mean ± SD, 50 mg IV, single dose, fasted) was 5220 ± 2210 ng·h/mL. It also gave an AUC ([1]; human, plasma, iv, 50 mg, AUC0‐∞, geometric mean (geometric CV, %), 50 mg IV, single dose, fasted) of 4880 ng·h/mL, a clearance [1, 14] of 181 mL/min and a clearance [1, 15] of 171 mL/min. The Cmax [1, 14] was 687 ± 197 ng/mL, the Cmax [1, 15] was 665 ng/mL and the half-life [1, 14] was 13.8 h. The bioavailability ([1]; human, plasma, oral, Absolute oral bioavailability, arithmetic mean ± SD, arithmetic mean ratios, without logarithmic transformation, of AUC0‐∞(dn) oral to IV) was 78.5 ± 12.8%, the Tmax ([1]; human, plasma, po, 100 mg) was 1.52 h and the AUC ([1]; human, plasma, po, 100 mg, AUC0‐last, arithmetic mean ± SD, 100 mg oral tablet, single dose, fasted) was 7990 ± 3310 ng·h/mL. It also gave an AUC ([1]; human, plasma, po, 100 mg, AUC0‐last, geometric mean (geometric CV, %), 100 mg oral tablet, single dose, fasted) of 7490 ng·h/mL, an AUC ([1]; human, plasma, po, 100 mg, AUC0‐∞, arithmetic mean ± SD, 100 mg oral tablet, single dose, fasted) of 8160 ± 3440 ng·h/mL and an AUC ([1]; human, plasma, po, 100 mg, AUC0‐∞, geometric mean (geometric CV, %), 100 mg oral tablet, single dose, fasted) of 7630 ng·h/mL. The Cmax [1, 16] was 684 ± 155 ng/mL, the Cmax ([1]; human, plasma, po, 100 mg, geometric mean (geometric CV, %), 100 mg oral tablet, single dose, fasted) was 668 ng/mL and the half-life [1, 16] was 14.3 h. For the same compound, the “Maximum tolerated dose as a single agent” value [2] was 400 mg, the “Impact of disintegration and dissolution on absorption kinetics” value ([3]; oral solution compared to instant‐release tablet) was “do not appear to impact the absorption kinetics” and the “Geometric mean Cmax” value ([3]; single 100‐mg oral dose, 100‐mg maleate immediate release tablet, healthy subjects) was 775.3 ng/mL. The Metabolizing enzyme [4] was “primarily metabolized by cytochrome P450 (CYP) 3A4/5”, the Hepatic extraction [5] was under 0.3 and the AEs reported ([6]; following 50 mg IV administration) was “No AEs were reported”. For the same compound, the “Number of AEs reported” value ([6]; following 100 mg oral tablet, 1 mild and 1 moderate, in 2 subjects) was 2, the Tolerability ([6]; single 100‐mg oral and 50‐mg IV doses, healthy subjects) was “generally safe and well tolerated” and the “Peak ALT elevation, subject with moderate AE” value ([6]; treatment period 1 day 10, after oral 100 mg) was 3 × upper limit of normal. For the same compound, the “Solubility, pH dependence” value [7] was “decreasing solubility as pH increases”, the “Hemolysis in human blood” value (human blood) was “did not suggest that glasdegib was the cause of hemolysis in human blood” and the “Administered parent dose recovered in the feces” value [8] was 19.5%. For the same compound, the “Contribution of the glucuronidation pathway via UGT1A9 to elimination” value [8] was “only minor”, the “Major route of elimination” value [8] was “primarily through CYP3A4 oxidation” and the “Mean plasma renal clearance” value [8] was 1.97 L/h. For the same compound, the “Effect of proton‐pump inhibitors on glasdegib PK” value [9] was “do not have a clinically relevant effect”, the “Plasma to whole blood partitioning” value [10] was under 1 and the Maximum tolerated dose ([11]; QD, patients with advanced solid tumor) was 320 mg. The Tolerability ([11]; single dose of 320 mg, patients with advanced tumors) was “well tolerated”, the dose excreted (Human mass balance) was at least 49% and the “Local vascular tissue irritation” value [12] was “did not suggest that glasdegib was the cause of hemolysis in human blood and/or local vascular tissue irritation”.

For [^14C]glasdegib, the “Mean recovery of radioactivity in urine (as parent and metabolites)” value ([8]; single oral dose of 100‐mg/100‐µCi, 6 healthy volunteers) is given as 49%.

— paper PMC6850403 (Clinical Pharmacology in Drug Development, 2019)
